Not all results are given here.
A1 apoptosis 2: A1 inhibitors via caspase activation, primary screen, cell-based, luminescence, HTS, two replicates. caspase activation, % (no concentration beside the values). 24,000 tested, under 10 active. MEF A1-2A-BIM cells, caspase-Glo luminescence, 3 h; percent of clofoctol response, DMSO zero; in the data active = caspase activation above about 5.9%
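Test system – A1-2A-BIM-expressing MEF cells · Input – 2500 cells/well · Medium – RPMI-1640 growth medium with 10% FBS · Compound dosing – 50 nL pinned compound · Timing – 3 h compound exposure at 37 °C · Technique – Caspase-Glo luminescence (DEVD substrate) · Evaluation – Caspase-3/7 activity from luminescence increase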
The depositor's hits bear a star.

For O=C1O[C@@H](c2ccccc2)[C@@H](c2ccccc2)N2[C@@H](c3ccc(OCCO)cc3)[C@]3(C(=O)Nc4ccccc43)[C@@H](C(=O)NC[C@H](O)c3ccccc3)[C@H]12 the results were A1 apoptosis 2 1.4.
`O=C(CCCCC(=O)N/N=C/c1cccnc1Br)NO` gave A1 apoptosis 2 1.2.
`O=C(N/N=C/c1cc(I)cc(I)c1O)c1ccccn1` gave A1 apoptosis 2 -0.1.
For O=C(O)CCCCCCC(=O)N/N=C/c1ccccc1[N+](=O)[O-] the results were A1 apoptosis 2 -1.6.
For C[C@@H]1C=C(C(=O)Nc2ccccc2)O[C@H](OCCCCO)C1 the results were A1 apoptosis 2 -0.4.
For O=C(CCCCC(=O)N/N=C/c1cc(Br)cs1)NO the results were A1 apoptosis 2 -1.1.
For CN(CCO)c1ccc(/C=N/NC(=O)c2ccccc2O)cc1 the results were A1 apoptosis 2 -2.9.
CC(C)=CCC[C@@H](C)C/C=N/NC(=O)c1cccc(C(=O)NO)c1 was read as A1 apoptosis 2 -0.3.
Screening O=C(N/N=C/c1cccnc1)c1ccccc1O returned A1 apoptosis 2 -4.1.
Screening COCCCNC(=O)[C@]1(CCS(=O)(=O)c2ccccc2)N=C(c2ccc(OCCCO)cc2)O[C@@H]1c1ccccc1 returned A1 apoptosis 2 1.1.
For O=C(CCCCCCC(=O)N/N=C\c1ccc(O)c2ccccc12)NO the results were A1 apoptosis 2 -0.2.
O=C(CCCCC(=O)N/N=C/c1c(O)ccc2ccccc12)NO was read as A1 apoptosis 2 -0.3.
COc1cccc(-n2cc(C(=O)NO)nn2)c1 was read as A1 apoptosis 2 -0.9.
`O=C(O)CCCCCCC(=O)N/N=C/c1cc(Br)cc(Br)c1O` gave A1 apoptosis 2 0.9.
For O=C(O)CCCCCC(=O)N/N=C/c1ccccc1[N+](=O)[O-] the results were A1 apoptosis 2 0.7.
COc1ccc([Si](C)(C)[C@H]2[C@H](CCn3cc([C@H](O)c4ccccc4)nn3)O[C@@]3(C(=O)N(Cc4ccc(N5CCOC5=O)cc4)c4ccccc43)[C@@H]2C)cc1 was read as A1 apoptosis 2 -0.9.
`O=C(N/N=C/c1cc(Br)cc(Br)c1O)c1ccccc1O` gave A1 apoptosis 2 -6.9.
For CC(C)(C)NC(=O)C(COCc1ccccc1)OC(=O)c1ccccc1 (centres undefined) the results were A1 apoptosis 2 0.0.
`CC(C)=CCC[C@@H](C)C/C=N/NC(=O)c1ccccn1` gave A1 apoptosis 2 -1.2.
O=C(O)CCCCCCC(=O)N/N=C/c1ccco1 was read as A1 apoptosis 2 0.5.
`O=C(N/N=C/c1ccc(O)cc1O)c1ccccc1O` gave A1 apoptosis 2 -10.8.
`O=C(O)CCCCCC(=O)N/N=C/c1ccc(N(c2ccccc2)c2ccccc2)cc1` gave A1 apoptosis 2 0.8.
Screening C=CCOC(=O)[C@H]1[C@@H]2C(=O)O[C@@H](c3ccccc3)[C@@H](c3ccccc3)N2[C@@H](c2ccc(OCCOC(=O)[C@@H]3C[C@@H]4C(=O)N[C@@H](CC(C)C)C(=O)N4[C@@H]3c3cccc(OCCO)c3)cc2)[C@]12C(=O)Nc1ccc(I)cc12 returned A1 apoptosis 2 0.5.
Screening O=C1O[C@@H](c2ccccc2)[C@@H](c2ccccc2)N2[C@@H](c3ccc(O)cc3)[C@]3(C(=O)Nc4ccc(C#CCCO)cc43)[C@@H](C(=O)O)[C@H]12 returned A1 apoptosis 2 -0.8.
Screening COc1cc(/C=C/C=N/NC(=O)c2ccc(C(=O)NO)cc2)ccc1O returned A1 apoptosis 2 -0.8.
Screening Cc1c(NC(=O)/C(C#N)=C/c2cccc([N+](=O)[O-])c2)c(=O)n(-c2ccccc2)n1C returned A1 apoptosis 2 0.3.
CC12N=C3SCC(=O)N3[C@H](c3ccccc3O1)[C@H]2CO was read as A1 apoptosis 2 -0.2.
For COc1ccc(/C=N/NC(=O)c2ccccc2O)cc1OC the results were A1 apoptosis 2 1.0.
`CC(C)(C)OC(=O)CC[C@@]12N=C(c3ccc(OCCCO)cc3)O[C@@H]1c1ccccc1N(CCS(=O)(=O)c1ccccc1)C2=O` gave A1 apoptosis 2 -2.2.
For C=CCOC(=O)C(=O)/C=C/C1CC1 the results were A1 apoptosis 2 2.1.
Screening Cn1cc(/C=N/NC(=O)c2ccccn2)c2ccccc21 returned A1 apoptosis 2 -1.2.
Screening COC(=O)c1c2oc(c1C(=O)OC)C(=O)N[C@@H](Cc1ccccc1)Cn1cc(nn1)[C@H](Cc1ccccc1)NC(=O)N[C@@H](CO)CC2 returned A1 apoptosis 2 0.1.
O=C(CCCCCCC(=O)Nc1ccccc1O)N/N=C/c1ccc(-c2ccccc2)cc1 was read as A1 apoptosis 2 -1.1.
Screening O=C(NN=C1CCCCCC1)c1ccccn1 returned A1 apoptosis 2 0.6.
Screening C=C[C@@H](COC(C)=O)NS(=O)(=O)c1ccc(Br)cc1 returned A1 apoptosis 2 0.2.
`CCOC(=O)[C@@H]1CCCCN1C(=O)C(=O)OC` gave A1 apoptosis 2 0.8.
Screening O=C(CCCCC(=O)N/N=C/c1cccc(Oc2ccccc2)c1)NO returned A1 apoptosis 2 -0.2.
Screening O=C(Cc1ccccc1)OC(C(=O)NCc1ccccc1)c1ccco1 (centres undefined) returned A1 apoptosis 2 -0.8.
`COC(=O)CCCCCCC(=O)N/N=C/[C@H](O)[C@@H](O)[C@H](O)CO` gave A1 apoptosis 2 -0.2.
OCC1CC(c2ccccc2)=NO1 (centres undefined) was read as A1 apoptosis 2 -0.5.
Cc1ccc(S(=O)(=O)N[C@@H](Cc2ccccc2)C(=O)NCCCN=[N+]=[N-])cc1 was read as A1 apoptosis 2 -1.7.
O=C1O[C@H](c2ccccc2)[C@H](c2ccccc2)N2[C@H]1[C@@H](C(=O)N1CCN(c3ncccn3)CC1)[C@]1(C(=O)Nc3ccccc31)[C@H]2c1ccccc1OCCO was read as A1 apoptosis 2 -0.8.
COC(=O)C1=C/c2ccccc2C(C2CC2)N(C)/C=C\1C(=O)OC (centres undefined) was read as A1 apoptosis 2 0.4.
For O=C(N/N=C/c1c(F)c(F)c(F)c(F)c1F)c1ccccc1O the results were A1 apoptosis 2 -2.4.
COC(=O)CCCCCCC(=O)N/N=C/[C@H](O)[C@H](O)[C@@H](O)[C@@H](O)CO was read as A1 apoptosis 2 -0.1.
`NC(=O)COc1ccccc1/C=N/NC(=O)c1ccccn1` gave A1 apoptosis 2 -1.8.
Screening O=C(N/N=C/c1cccnc1)c1ccccn1 returned A1 apoptosis 2 -4.3.
CCOc1cccc(/C=N/NC(=O)CCCCC(=O)NO)c1OCC was read as A1 apoptosis 2 -0.5.
`O=C(O)CCCCCCC(=O)NN=C1CCCC1` gave A1 apoptosis 2 0.5.
For COc1cc(/C=N/NC(=O)c2ccc(C(=O)NO)cc2)c(Br)cc1O the results were A1 apoptosis 2 -4.9.
Screening COc1cc(Cl)c(/C=N\NC(=O)CCCCC(=O)NO)c(Cl)c1OC returned A1 apoptosis 2 -1.0.
Screening O=C(NO)c1cccc(C(=O)N/N=C/c2cccc(Oc3ccccc3)c2)c1 returned A1 apoptosis 2 -4.3.
`CCO/N=[N+](\[O-])N1CCCC1` gave A1 apoptosis 2 0.6.
For C=CCNC(=O)[C@H]1[C@@H]2C(=O)O[C@@H](c3ccccc3)[C@@H](c3ccccc3)N2[C@@H](c2ccccc2OCCO)[C@]12C(=O)N(C(=O)OCCOC)c1ccc(C#CCC(C(=O)OC)C(=O)OC)cc12 the results were A1 apoptosis 2 0.5.
Screening CC(/C=C/C(=O)NO)=C\c1ccccc1OCc1cn(CCNC(=O)Nc2ccccc2)nn1 returned A1 apoptosis 2 -0.2.

High-throughput results (PubChem)
